Laboratory results published in ChEMBL document CHEMBL1129487, “In vivo biodistribution, pharmacokinetic parameters, and brain uptake of 5-halo-y-methoxy(or ethoxy)-5,6-dihydro-3'-azido-3'-deoxythymidine diastereomers as potential prodrugs of 3'-azido-3'-deoxythymidine” (J Med Chem, 1996).
Values belong to the molecule of their own block, whether it stands above or below them.

Key:
[1] = Concentration in mouse blood 20 min post injection at a dose 240 mocromol/kg; format: ADME, organism-based; conditions: whole blood
Method in brief: (§1)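 Balb/c mice given 240 µmol/kg iv of the test diastereomer (10% DMSO/water vehicle, tail vein). Blood was drawn by cardiac puncture into heparinized syringe at 15, 20, 60 and 90 min. FIAU was added as internal standard, and the sample was extracted by Sep-Pak. AZT and parent were measured by C18 HPLC (water:methanol 7:3, UV 265 nm). Values are the average of two experiments.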

Mus musculus [2] = organism: Mus musculus; experiment: Thymidine Influx Inhibition constant for the compound in fresh Murine Erythrocytes; format: functional
Method in brief: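 Erythrocytes from B6D2F1 mice, 10% hematocrit in HEPES-buffered saline, were given [methyl-3H]-thymidine (0.1–1.0 mM, four levels) with or without test compound (0.1–2.5 mM, four levels). Zero-trans influx ran 3 s and was stopped with 10 µM NBMPR (final). Cells were perchloric acid extracted and counted, with the zero-time blank subtracted. Ki came from a Dixon plot (1/v vs i), in duplicate.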

[3] = Partition coefficient for 1-octanol/water was evaluated; format: physicochemical
[4] = Half-life for the compound after intravenous administration into BALB/c Mice in plasma samples.; format: ADME, organism-based; conditions: mouse
Method in brief: (§2)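 Tail-vein injection in Balb/c mice at 144 µmol/kg, dissolved in 10% DMSO/water. Three mice per time point were killed by CO2, and blood was taken by cardiac puncture. With FIAU as internal standard, supernatant was Sep-Pak extracted. AZT was quantified by C18 HPLC (water:methanol 7:3, 265 nm; detection limit about 0.5 µg/mL). AUC covers 0 to last sample; t1/2 is from a one-compartment model.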

[5] = Concentration in mouse blood 15 min post injection at a dose 240 mocromol/kg; format: ADME, organism-based; conditions: whole blood; method in brief: as §1
[6] = Concentration in mouse blood 90 min post injection at a dose 240 mocromol/kg; format: ADME; conditions: whole blood; method in brief: as §1
Mus musculus [7] = experiment: Pharmacokinetic parameter AUC for the compound after intravenous administration into BALB/c Mice in plasma samples.; format: ADME, organism-based; design: concentration or dose not given beside the values; conditions: in vivo; method in brief: as §2
Mus musculus [8] = organism: Mus musculus; experiment: Percentage of radioactivity in P3 subregion in mouse brain that contains microsomal fraction after Jugular Vein Injection; format: ADME, organism-based; conditions: in vivo, iv
Method in brief: (§3)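 Brains were pooled from five mice, with cerebella removed, in 0.32 M sucrose. Homogenate was centrifuged at 0-4 °C: P1 at 1000g 10 min, P2 at 10000g 30 min, P3 at 100000g 1 h, S3 supernatant. Protein was by Lowry. Pellets were Protosol-solubilized at 55 °C, then counted by combustion/scintillation.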

Mus musculus [9] = organism: Mus musculus; experiment: Percentage of total protein recovered in P2 subregion in mouse brain that contains myelin fragments, synaptosomes (pinched-nerve endings), and mitochondria after Jugular Vein Injection; format: ADME, organism-based; conditions: in vivo, iv; method in brief: as §3
Mus musculus [10] = organism: Mus musculus; experiment: Distribution of analyte (pmol/mg) in mouse brain regions after Jugular Vein Injection into rest of the brain; format: ADME, organism-based; conditions: in vivo, iv
Mus musculus [11] = organism: Mus musculus; experiment: Quantity of anylate in P2 subregion in mouse brain that contains myelin fragments, synaptosomes (pinched-nerve endings), and mitochondria after Jugular Vein Injection; format: functional, organism-based; method in brief: as §3
Mus musculus [12] = organism: Mus musculus; experiment: Distribution of analyte (pmol/mg) in mouse brain regions after Jugular Vein Injection into striatum; format: ADME, organism-based; conditions: in vivo, iv
Mus musculus [13] = organism: Mus musculus; experiment: Quantity of anylate in S3 which is the soluble fraction in mouse brain after Jugular Vein Injection; format: functional; method in brief: as §3
Mus musculus [14] = organism: Mus musculus; experiment: Distribution of analyte (pmol/mg) in mouse brain regions after Jugular Vein Injection into hypothalamus; format: ADME, organism-based; conditions: in vivo, iv
Mus musculus [15] = organism: Mus musculus; experiment: Distribution of analyte (pmol/mg) in mouse brain regions after Jugular Vein Injection into pons and medulla; format: ADME, organism-based; conditions: in vivo, iv
Mus musculus [16] = organism: Mus musculus; experiment: Percentage of radioactivity in P1 subregion in mouse brain that contains nuclei and cell debris, after Jugular Vein Injection; format: ADME, organism-based; conditions: in vivo, iv; method in brief: as §3
Mus musculus [17] = organism: Mus musculus; experiment: Percentage of total protein recovered in P1 subregion in mouse brain that contains nuclei and cell debris, after Jugular Vein Injection; format: ADME, organism-based; conditions: in vivo, iv; method in brief: as §3
Mus musculus [18] = organism: Mus musculus; experiment: Percentage of radioactivity in P2 subregion in mouse brain that contains myelin fragments, synaptosomes (pinched-nerve endings), and mitochondria after Jugular Vein Injection; format: ADME, organism-based; conditions: in vivo, iv; method in brief: as §3
Mus musculus [19] = organism: Mus musculus; experiment: Quantity of anylate in P3 subregion in mouse brain that contains microsomal fraction after Jugular Vein Injection; format: functional, organism-based; method in brief: as §3
Mus musculus [20] = organism: Mus musculus; experiment: Percentage of total protein recovered in P3 subregion in mouse brain that contains microsomal fraction after Jugular Vein Injection; format: ADME, organism-based; conditions: iv; method in brief: as §3
Mus musculus [21] = organism: Mus musculus; experiment: Percentage of radioactivity in S3 which is the soluble fraction in mouse brain after Jugular Vein Injection; format: ADME, organism-based; conditions: in vivo, iv; method in brief: as §3
Mus musculus [22] = organism: Mus musculus; experiment: Quantity of anylate in P1 subregion in mouse brain that contains nuclei and cell debris, after Jugular Vein Injection; format: functional; method in brief: as §3
Mus musculus [23] = organism: Mus musculus; experiment: Distribution of analyte (pmol/mg) in mouse brain regions after Jugular Vein Injection into hippocampus; format: ADME, organism-based; conditions: in vivo, iv
Mus musculus [24] = organism: Mus musculus; experiment: Percentage of total protein recovered in S3 which is the soluble fraction in mouse brain after Jugular Vein Injection; conditions: in vivo, iv
Mus musculus [25] = organism: Mus musculus; experiment: Distribution of analyte (pmol/mg) in mouse brain regions after Jugular Vein Injection into cortex; format: ADME, organism-based; conditions: in vivo, iv
Mus musculus [26] = organism: Mus musculus; experiment: Distribution of analyte (pmol/mg) in mouse brain regions after Jugular Vein Injection into cerebellum; format: ADME, organism-based; conditions: in vivo, iv
[27] = Concentration in mouse blood 60 min post injection at a dose 240 mocromol/kg; format: ADME, organism-based; conditions: whole blood; method in brief: as §1

concentration at 20 min [1]: 2500 ng/mL
Ki (Mus musculus [2]): 1330 µM
Partition coefficient [3]: 1.3
half-life [4]: 23.5 min
concentration at 0.25 h [5]: 2500 ng/mL
concentration at […] [6]: < 1000 ng/mL
AUC (Mus musculus [7]): 11800 ng·h/mL
Compound: Cc1cn([C@H]2C[C@H](N=[N+]=[N-])[C@@H](CO)O2)c(=O)[nH]c1=O [ZIDOVUDINE]

Ki (Mus musculus [2]): > 1500 µM
Partition coefficient [3]: 3.3
Compound: CO[C@H]1N(C2CC(N=[N+]=[N-])C(CO)O2)C(=O)NC(=O)[C@@]1(C)Cl (stereo not given in full)

Distribution (Mus musculus [8]): 1.4%
Ki (Mus musculus [2]): 450 µM
Partition coefficient [3]: 13.2
Distribution (Mus musculus [9]): 53.1%
Distribution (Mus musculus [10]): 0.71 pmol/mg
Distribution (Mus musculus [12]): 0.88 pmol/mg
half-life [4]: 41.8 min
Distribution (Mus musculus [14]): 1.32 pmol/mg
Distribution (Mus musculus [15]): 0.66 pmol/mg
Distribution (Mus musculus [16]): 4.6%
Distribution (Mus musculus [17]): 13.3%
Distribution (Mus musculus [18]): 5.6%
Distribution (Mus musculus [20]): 8.7%
Distribution (Mus musculus [21]): 88.4%
Distribution (Mus musculus [23]): 0.71 pmol/mg
AUC (Mus musculus [7]): 6740 ng·h/mL
Distribution (Mus musculus [24]): 24.9%
Distribution (Mus musculus [25]): 0.71 pmol/mg
Distribution (Mus musculus [26]): 0.72 pmol/mg
Compound: CO[C@H]1N(C2CC(N=[N+]=[N-])C(CO)O2)C(=O)NC(=O)[C@]1(C)Br (stereo not given in full)
Quantity (Mus musculus [11]): 0.65 pmol/mg
Quantity (Mus musculus [13]): 21.8 pmol/mg
Quantity (Mus musculus [19]): 0.98 pmol/mg
Quantity (Mus musculus [22]): 2.08 pmol/mg

Ki (Mus musculus [2]): 500 µM
Partition coefficient [3]: 16.7
half-life [4]: 31.1 min
AUC (Mus musculus [7]): 13500 ng·h/mL
Compound: CO[C@@H]1N(C2CC(N=[N+]=[N-])C(CO)O2)C(=O)NC(=O)[C@@]1(C)Br (stereo not given in full)

Ki (Mus musculus [2]): 125 µM
Compound: O=c1ccn([C@H]2C[C@H](O)[C@@H](CO)O2)c(=O)[nH]1 [DEOXYURIDINE]

Ki (Mus musculus [2]): 200 µM
Partition coefficient [3]: 18.8
half-life [4]: 149 min
AUC (Mus musculus [7]): 9820 ng·h/mL
Compound: CO[C@@H]1N(C2CC(N=[N+]=[N-])C(CO)O2)C(=O)NC(=O)[C@@]1(C)I (stereo not given in full)

concentration at 20 min [1]: 12500 ng/mL
Ki (Mus musculus [2]): 360 µM
Partition coefficient [3]: 7.6
concentration at 0.25 h [5]: 28800 ng/mL
concentration at […] [6]: 1100 ng/mL
concentration at 1 h [27]: 16300 ng/mL
Compound: CO[C@H]1N(C2CC(N=[N+]=[N-])C(CO)O2)C(=O)NC(=O)[C@]1(C)Cl (stereo not given in full)

Ki (Mus musculus [2]): 350 µM
Partition coefficient [3]: 10.6
half-life [4]: 33.6 min
AUC (Mus musculus [7]): 12500 ng·h/mL
Compound: CO[C@H]1N(C2CC(N=[N+]=[N-])C(CO)O2)C(=O)NC(=O)[C@]1(C)I (stereo not given in full)

Distribution (Mus musculus [8]): 2.4%
Distribution (Mus musculus [9]): 43%
Distribution (Mus musculus [10]): 0.83 pmol/mg
Distribution (Mus musculus [12]): 0.85 pmol/mg
Distribution (Mus musculus [14]): 1.1 pmol/mg
Distribution (Mus musculus [15]): 0.62 pmol/mg
Distribution (Mus musculus [16]): 5.2%
Distribution (Mus musculus [17]): 11.9%
Distribution (Mus musculus [18]): 7.7%
Distribution (Mus musculus [20]): 17.6%
Distribution (Mus musculus [21]): 84.7%
Distribution (Mus musculus [23]): 1.1 pmol/mg
Distribution (Mus musculus [24]): 27.5%
Distribution (Mus musculus [25]): 0.66 pmol/mg
Distribution (Mus musculus [26]): 0.66 pmol/mg
Compound: CCO[C@H]1N(C2CC(N=[N+]=[N-])C(CO)O2)C(=O)NC(=O)[C@]1(C)Br (stereo not given in full)
Quantity (Mus musculus [11]): 1.62 pmol/mg
Quantity (Mus musculus [13]): 27.8 pmol/mg
Quantity (Mus musculus [19]): 1.21 pmol/mg
Quantity (Mus musculus [22]): 3.96 pmol/mg
